Measured values: ChEMBL document CHEMBL3526016, “Interaction of lapatinib with cytochrome P450 3A5” (Drug Metab Dispos, 2012)

Key:
Format in all cases: ADME
Cytochrome P450 3A5 [1] = molecular target: T1, Cytochrome P450 3A5 (Homo sapiens, UniProt P20815); assay: Inhibition of human recombinant CYP3A5 using testosterone as substrate assessed as testosterone 6-beta-hydroxylation at 5 to 50 uM preincubated up to 30 mins with NADPH followed by substrate addition measured after 10 mins by LC/MS/MS analysis; conditions: recombinant enzyme
T1 sequence (P20815 whole entry): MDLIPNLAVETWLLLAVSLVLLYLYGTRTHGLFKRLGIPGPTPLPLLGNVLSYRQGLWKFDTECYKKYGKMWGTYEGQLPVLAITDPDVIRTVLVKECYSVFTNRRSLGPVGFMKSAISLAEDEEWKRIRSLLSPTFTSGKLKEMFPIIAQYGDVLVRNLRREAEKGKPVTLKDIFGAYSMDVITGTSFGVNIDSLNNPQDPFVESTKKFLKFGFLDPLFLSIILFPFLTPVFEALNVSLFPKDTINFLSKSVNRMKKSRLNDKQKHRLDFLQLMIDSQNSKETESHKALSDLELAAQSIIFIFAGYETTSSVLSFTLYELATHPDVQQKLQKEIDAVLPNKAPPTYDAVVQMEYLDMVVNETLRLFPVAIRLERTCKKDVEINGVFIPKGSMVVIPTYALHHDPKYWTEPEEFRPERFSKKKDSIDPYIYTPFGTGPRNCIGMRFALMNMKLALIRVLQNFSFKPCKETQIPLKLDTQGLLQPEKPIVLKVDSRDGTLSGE
Procedure, shortened: (§1)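 Primary incubation at 37°C (n=3) held 20 pmol/ml rCYP3A5 in 100 mM phosphate (pH 7.4), 0.1% DMSO and 0.9% ACN, with inhibitor; lapatinib was at 2.5–50 µM. NADPH started the reaction; buffer replaced it in negative controls. At 0, 3, 8, 15, 22 and 30 min, aliquots were diluted 10-fold into 200 µM testosterone or 25 µM midazolam with NADPH regenerating system for 10 min at 37°C. 6β-Hydroxytestosterone or 1'-hydroxymidazolam was measured by LC/MS/MS. Ln % residual activity was regressed against time to give kobs.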

Cytochrome P450 3A5 [2] = molecular target: T1, Cytochrome P450 3A5; assay: Drug level assessed as recombinant human CYP3A5-mediated compound formation treated with lapatinib at 50 uM after 60 mins by GSH trapping assay in presence of NADPH; conditions: recombinant enzyme, 1 h
Procedure, shortened: (§2)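 Recombinant CYP3A5 at 50 pmol/ml with 5 mM GSH and an NADPH regenerating system in 100 mM potassium phosphate (pH 7.4) was pre-warmed at 37°C. Substrate was added to start the reaction. After 60 min it was quenched with ice-cold ACN and centrifuged, and the supernatant was dried under nitrogen and reconstituted. Adducts were detected by LC/MS/MS MRM scans. Negative controls omitted substrate, NADPH or GSH.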

Cytochrome P450 3A5 [3] = molecular target: T1, Cytochrome P450 3A5; assay: Drug level assessed as recombinant human CYP3A5-mediated compound formation treated with O-dealkylated lapatinib at 50 uM after 60 mins by GSH trapping assay in presence of NADPH; conditions: recombinant enzyme, 1 h; procedure, shortened: as §2
Cytochrome P450 3A4 = Cytochrome P450 3A4 (Homo sapiens, UniProt P08684); assay: Inhibition of human recombinant CYP3A4 assessed as metabolite-inhibitor complex formation at 50 uM preincubated for 3 to 5 mins with NADPH A followed by NADPH B addition measured every 1 min for 10 mins by UV absorbance spectra analysis; conditions: recombinant enzyme
Chain of Cytochrome P450 3A4 (P08684 whole entry): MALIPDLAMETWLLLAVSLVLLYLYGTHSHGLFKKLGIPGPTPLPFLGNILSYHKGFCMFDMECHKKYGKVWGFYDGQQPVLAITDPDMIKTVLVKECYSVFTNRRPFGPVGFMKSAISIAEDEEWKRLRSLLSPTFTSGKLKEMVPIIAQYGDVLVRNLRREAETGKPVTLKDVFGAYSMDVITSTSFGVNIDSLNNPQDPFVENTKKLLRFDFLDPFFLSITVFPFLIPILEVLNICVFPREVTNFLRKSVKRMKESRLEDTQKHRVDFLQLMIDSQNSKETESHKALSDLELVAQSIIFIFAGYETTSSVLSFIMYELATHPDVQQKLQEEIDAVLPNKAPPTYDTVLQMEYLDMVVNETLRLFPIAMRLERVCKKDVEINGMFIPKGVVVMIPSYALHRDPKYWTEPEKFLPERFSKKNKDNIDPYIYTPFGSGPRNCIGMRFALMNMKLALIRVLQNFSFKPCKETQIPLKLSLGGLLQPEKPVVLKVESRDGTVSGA
Procedure, shortened: (§3)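 For difference spectra, 50 µM compound with 100 pmol/ml recombinant enzyme and NADPH A in 100 mM potassium phosphate (pH 7.4) was pre-warmed at 37°C for 3–5 min. NADPH B was added to start the reaction. The mixture was scanned from 430 to 495 nm every 1 min for 10 min at 37°C against a reference cuvette, normalized to 0 min. The negative control replaced NADPH B with buffer.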

Cytochrome P450 3A5 [4] = molecular target: T1, Cytochrome P450 3A5; assay: Irreversible inhibition of human recombinant CYP3A5 using testosterone as substrate assessed as residual enzyme activity at 50 uM preincubated up to 30 mins with NADPH followed by substrate addition measured after dialysis
Procedure, shortened: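 200 pmol/ml rCYP3A5 with 50 µM lapatinib and NADPH in 100 mM phosphate (pH 7.4) was incubated for 30 min at 37°C (n=3). Mixtures were dialysed (12000–14000 Da cut-off) against buffer at 4°C with one buffer change at 2 h, then for 4 h more. Aliquots before and after dialysis were assayed with 200 µM testosterone for 10 min at 37°C. 6β-Hydroxytestosterone was measured by LC/MS/MS.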

CYP3A5 [5] = molecular target: T2, CYP3A5 (Homo sapiens, UniProt P20815); assay: Ratio of Kinact to Ki for recombinant human CYP3A5 using testosterone as substrate; conditions: recombinant human CYP3A5, probe testosterone
T2 sequence (P20815 whole entry): as the sequence (P20815 whole entry) above
Procedure, shortened: (§4)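 Primary: rCYP3A5 20 pmol/ml, inhibitor 2.5–50 μM, 100 mM phosphate pH 7.4, 37°C, NADPH-initiated; aliquots at 0–30 min diluted 10-fold into secondary mix with 200 μM testosterone plus NADPH regenerating system, 10 min at 37°C. 6β-hydroxytestosterone by LC/MS/MS, triplicate. ln % residual activity vs time gave kobs; KI, kinact from Kitz-Wilson plot.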

Cytochrome P450 3A5 [6] = molecular target: T1, Cytochrome P450 3A5; assay: Inhibition of human recombinant CYP3A5 using testosterone as substrate assessed as testosterone 6-beta-hydroxylation at 2.5 to 50 uM preincubated up to 30 mins with NADPH followed by substrate addition by LC/MS/MS analysis; conditions: recombinant enzyme, TDE = time-dependent effect; procedure, shortened: as §4
Cytochrome P450 3A5 [7] = molecular target: T1, Cytochrome P450 3A5; assay: (§5) Inhibition of human recombinant CYP3A5 using testosterone as substrate assessed as testosterone 6-beta-hydroxylation preincubated up to 30 mins with NADPH followed by substrate addition measured after 10 mins by LC/MS/MS analysis; procedure, shortened: as §4
CYP3A5 [8] = molecular target: T2, CYP3A5; assay: as §5; conditions: human, recombinant human CYP3A5, probe testosterone; procedure, shortened: as §4
Cytochrome P450 3A5 [9] = molecular target: T1, Cytochrome P450 3A5; assay: Inhibition of human recombinant CYP3A5 at 50 uM preincubated up to 30 mins with NADPH in absence of GSH; conditions: recombinant enzyme
Procedure, shortened: (§6)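 Primary incubation at 37°C contained 20 pmol/ml rCYP3A5 in 100 mM phosphate (pH 7.4) with 50 µM lapatinib and NADPH, with or without 2 mM GSH. At 0–30 min, aliquots were diluted 10-fold into secondary incubations with 200 µM testosterone and NADPH regenerating system for 10 min at 37°C. 6β-Hydroxytestosterone was measured by LC/MS/MS. Triplicates were run.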

Cytochrome P450 3A5 [10] = molecular target: T1, Cytochrome P450 3A5; assay: Inhibition of human recombinant CYP3A5 assessed as metabolite-inhibitor complex formation at 50 uM preincubated for 3 to 5 mins with NADPH A followed by NADPH B addition measured every 1 min for 10 mins by UV absorbance spectra analysis; conditions: recombinant enzyme; procedure, shortened: as §3
CYP3A4 = CYP3A4 (Homo sapiens, UniProt P08684); assay: Ratio of Kinact to Ki for recombinant human CYP3A4 using testosterone as substrate; conditions: recombinant human CYP3A4, probe testosterone
Chain of CYP3A4 (P08684 whole entry): as the sequence (P08684 whole entry) above

Cytochrome P450 3A5 [11] = molecular target: T1, Cytochrome P450 3A5; assay: Inhibition of human recombinant CYP3A5 using testosterone as substrate assessed as testosterone 6beta-hydroxylation at 50 uM preincubated up to 30 mins with NADPH followed by substrate addition measured after 10 mins by LC/MS/MS analysis; conditions: recombinant enzyme; procedure, shortened: as §1
Cytochrome P450 3A5 [12] = molecular target: T1, Cytochrome P450 3A5; assay: Inhibition of human recombinant CYP3A5 using midazolam as substrate assessed as midazolam 1'-hydroxylation at 2.5 to 50 uM preincubated up to 30 mins with NADPH followed by substrate addition measured after 10 mins by LC/MS/MS analysis; conditions: recombinant enzyme; procedure, shortened: as §1
Cytochrome P450 3A5 [13] = molecular target: T1, Cytochrome P450 3A5; assay: Inhibition of human recombinant CYP3A5 using testosterone as substrate assessed as testosterone 6-beta-hydroxylation at 50 uM preincubated up to 30 mins without NADPH followed by substrate addition measured after 10 mins by LC/MS/MS analysis; conditions: recombinant enzyme; procedure, shortened: as §1
Cytochrome P450 3A5 [14] = molecular target: T1, Cytochrome P450 3A5; assay: Drug metabolism assessed as recombinant human CYP3A5-mediated quinoneimine metabolite formation by measuring retention time at 50 uM after 60 mins by GSH trapping assay in presence of NADPH; conditions: recombinant enzyme, 1 h; procedure, shortened: as §2
Cytochrome P450 3A5 [15] = molecular target: T1, Cytochrome P450 3A5; assay: Inhibition of human recombinant CYP3A5 at 50 uM preincubated up to 30 mins with NADPH in presence of GSH; conditions: recombinant enzyme; procedure, shortened: as §6
CYP3A5 [16] = molecular target: T2, CYP3A5; assay: Inhibition of human recombinant CYP3A5 assessed as reduction of enzyme-CO complex formation at 50 uM preincubated for 3 to 5 mins with NADPH B followed by NADPH A addition measured after 30 mins by CO difference spectroscopy relative to control
Procedure, shortened: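 rCYP3A5 640 pmol/ml with 50 μM inhibitor in 100 mM potassium phosphate pH 7.4, prewarmed 3–5 min at 37°C, NADPH-initiated, incubated 30 min at 37°C (n=3). Quenched in buffer with EDTA, glycerol, NP-40, safranin O; split sample/reference, CO bubbled (~100 bubbles). P450 content = (ΔA450−ΔA490)/0.091; controls without NADPH.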

**Q.** For `CS(=O)(=O)CCNCc1ccc(-c2ccc3ncnc(Nc4ccc(O)c(Cl)c4)c3c2)o1`, which “inhibition (INH)” value (Cytochrome P450 3A5 [1]) is on record?
**A.** Not Active

**Q.** With `CS(=O)(=O)CCNCc1ccc(-c2ccc3ncnc(/N=C4\C=CC(=O)C(Cl)=C4)c3c2)o1` as the compound, how does the Drug metabolism (Cytochrome P450 3A5 [2]) read?
**A.** metabolite_detected

**Q.** And the Drug metabolism (Cytochrome P450 3A5 [3])?
**A.** metabolite_detected

**Q.** With `CS(=O)(=O)CCNCc1ccc(-c2ccc3ncnc(Nc4ccc(OCc5cccc(F)c5)c(Cl)c4)c3c2)o1` [LAPATINIB] as the compound, how does the “inhibition (INH)” value (Cytochrome P450 3A4) read?
**A.** Active

**Q.** And the “inhibition (INH)” value (Cytochrome P450 3A5 [4])?
**A.** Active

**Q.** What about the kinact/KI (CYP3A5 [5]) of the same compound?
**A.** 10 M⁻¹ s⁻¹

**Q.** And the “inhibition (INH)” value (Cytochrome P450 3A5 [6])?
**A.** tde

**Q.** What about the Ki (Cytochrome P450 3A5 [7]) of the same compound?
**A.** 37.6 µM

**Q.** And the “inhibition (INH)” value (Cytochrome P450 3A5 [7]; human, recombinant enzyme, 10 min)?
**A.** Dose-dependent effect

**Q.** And the kinact at 10 min (CYP3A5 [8])?
**A.** 0.000377 s⁻¹

**Q.** And the “inhibition (INH)” value (Cytochrome P450 3A5 [9])?
**A.** Active

**Q.** What about the “inhibition (INH)” value (Cytochrome P450 3A5 [10]) of the same compound?
**A.** Not Active

**Q.** And the kinact/KI (CYP3A4)?
**A.** 197 M⁻¹ s⁻¹

**Q.** And the “inhibition (INH)” value (Cytochrome P450 3A5 [11])?
**A.** Active

**Q.** What about the “inhibition (INH)” value (Cytochrome P450 3A5 [12]) of the same compound?
**A.** Not Active

**Q.** What about the “inhibition (INH)” value (Cytochrome P450 3A5 [13]) of the same compound?
**A.** Not Active

**Q.** What about the Retention_time (Cytochrome P450 3A5 [14]) of the same compound?
**A.** 1.71 min

**Q.** And the “inhibition (INH)” value (Cytochrome P450 3A5 [15])?
**A.** Not Active

**Q.** What about the inhibition at 0.5 h, 50 µM (CYP3A5 [16]) of the same compound?
**A.** 22%
